Compounds with a hit are over-represented: about 5.4% of the library has one in this group of screens.
T cruzi inh = T. cruzi replication inhibition. T. cruzi beta-gal in NIH3T3, luminescence, 90 h. inhibition, % (test concentration not listed). actives 1.4% (n = 300,000);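 active means mean inhibition across valid replicates above about 55%, limit read from the data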;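 further: signal also drops with host cell toxicity which is not excluded here; higher percent means less beta-gal luminescence so fewer parasites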
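Assay system: NIH/3T3 fibroblasts plus reporter T. cruzi. Amount: NIH/3T3 cells, 5,000 per well. Buffer or medium: DMEM, 2% fetal bovine serum. Doses: compound pinned at 50 nL/well, DMSO. Schedule: ≥90 h infection period, 3 h prior cell attachment. Signal: luminescent β-galactosidase signal after 60 min lysis. Read-out: parasite load inhibition, %.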
aSyn UTR inh = 5' untranslated region of α-synuclein, MLPCN primary screen | alpha-synuclein 5'UTR reporter, inhibitor activity | actives 0.82% (n = 300,000) | inhibition, % (tested at 7.5 µM); in the data active means inhibition above about 60%;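 further: H4 neuroglioblastoma cells stably carrying SNCA 5'UTR luciferase fusion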
Mdm2 MdmX PPI = inhibitors of human Mdm2/MdmX interaction; O15151+Q00987; SaOS-2 split-luciferase Mdm2/MdmX complementation, luminescence; inhibition, % at 8 µM; actives 3% (n = 330,000);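 active means inhibition of at least 50% at 8 µM in the primary screen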
Target sequence (O15151 whole entry, looked up): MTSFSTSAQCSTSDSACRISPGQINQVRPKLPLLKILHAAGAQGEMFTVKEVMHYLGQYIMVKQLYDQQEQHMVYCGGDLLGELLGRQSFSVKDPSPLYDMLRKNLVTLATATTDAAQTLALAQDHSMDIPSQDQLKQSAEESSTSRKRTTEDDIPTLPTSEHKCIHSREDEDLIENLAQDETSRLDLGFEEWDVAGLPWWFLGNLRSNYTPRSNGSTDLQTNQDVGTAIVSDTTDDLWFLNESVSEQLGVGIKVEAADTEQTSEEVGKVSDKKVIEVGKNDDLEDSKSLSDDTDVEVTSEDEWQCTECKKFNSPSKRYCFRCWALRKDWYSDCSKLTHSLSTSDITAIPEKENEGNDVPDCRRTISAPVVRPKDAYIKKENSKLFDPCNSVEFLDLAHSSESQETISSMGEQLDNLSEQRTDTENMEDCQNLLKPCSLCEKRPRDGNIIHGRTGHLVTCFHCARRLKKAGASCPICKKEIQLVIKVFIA
Target sequence (Q00987 whole entry, looked up): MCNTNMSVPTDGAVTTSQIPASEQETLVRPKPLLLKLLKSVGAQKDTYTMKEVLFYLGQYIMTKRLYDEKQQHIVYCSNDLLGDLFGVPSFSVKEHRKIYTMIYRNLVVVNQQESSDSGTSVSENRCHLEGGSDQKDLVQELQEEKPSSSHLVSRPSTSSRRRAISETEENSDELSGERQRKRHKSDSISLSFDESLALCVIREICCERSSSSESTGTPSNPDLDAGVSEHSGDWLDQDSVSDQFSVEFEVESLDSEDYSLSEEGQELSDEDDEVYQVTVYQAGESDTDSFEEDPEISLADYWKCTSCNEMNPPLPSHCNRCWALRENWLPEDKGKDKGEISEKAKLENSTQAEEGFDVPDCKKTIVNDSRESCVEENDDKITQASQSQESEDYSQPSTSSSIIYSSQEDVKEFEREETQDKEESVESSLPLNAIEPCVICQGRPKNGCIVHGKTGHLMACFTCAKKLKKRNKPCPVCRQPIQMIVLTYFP
CSC inhib = cancer stem cell inhibition; actives 1.1% (n = 300,000); inhibition, % at 7.5 µM; cancer stem cell-like cells viability, luminescence; in the data active means inhibition above about 75%; tested in HMLE shEcad cells
SKKanGAS inh = blocks kanamycin growth of S. pyogenes SKKanGAS strain. AID 1662. actives 1.3% (n = 300,000). BacTiter-Glo, 6 h. inhibition, % at 7.5 µM;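 active means mean replicate score, as percent of positive control median, at least 50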;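 further: strain carries kanamycin resistance gene driven by streptokinase promoter and grows in 40 µg/ml kanamycin; loss of luminescence reflects streptokinase promoter inhibition or plain growth inhibition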
Mdm2 MdmX conf = human Mdm2/MdmX binding inhibition, confirmed. shares compounds with Mdm2 MdmX PPI. luminescent assay. inhibition, % at 8 µM. actives 55% (n = 10,000). AID 489028; in the data active means inhibition above about 40%
FLuc counter = inhibits full-length luciferase, flagging false Mdm2/MdmX hits. shares compounds with Mdm2 MdmX PPI. SaOS-2 full-length luciferase counterscreen, luminescence. inhibition, % at 8 µM. actives 77% (n = 6,200). AID 504607;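 active means mean inhibition at 8 µM reaching about 37%, which flags the compound as non-specific, limit read from the data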;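 further: p53-null SaOS-2 cells with luciferase driven by a doxycycline-inducible promoter; compound on cells about two nights before reading with doxycycline added after day one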
Hits are given with their value.

`C[C@H](CO)N1C[C@H](C)[C@@H](CN(C)S(C)(=O)=O)Oc2ccc(NC(=O)Nc3ccc(C(F)(F)F)cc3)cc2C1=O` gave Mdm2 MdmX PPI inactive.
`CCN(CC)S(=O)(=O)c1cc(NC(=O)Cn2ncc(Cl)c(Cl)c2=O)ccc1C` gave T cruzi inh inconclusive, aSyn UTR inh inactive, Mdm2 MdmX PPI 100.4, CSC inhib inconclusive, SKKanGAS inh inactive, Mdm2 MdmX conf 100.2 and FLuc counter 50.1.
`O=C(NC(NCC1CCCO1)C(Cl)(Cl)Cl)c1cccc2ccccc12` (stereo not given) gave T cruzi inh inactive, aSyn UTR inh inactive, Mdm2 MdmX PPI 55, CSC inhib inactive, SKKanGAS inh inactive and Mdm2 MdmX conf inactive.
For COc1ccc(-c2cc(C)no2)cc1S(=O)(=O)Nc1cccc(C)c1 the results were T cruzi inh inactive, aSyn UTR inh inactive, Mdm2 MdmX PPI inactive, CSC inhib inactive and SKKanGAS inh inactive.
For C/C(=N\NC(N)=S)c1ccc(-n2ccnc2)cc1 the results were T cruzi inh inactive, aSyn UTR inh inactive, Mdm2 MdmX PPI inactive, CSC inhib inactive and SKKanGAS inh inactive.
`CCn1c(SCC(=O)Nc2ccc(OCc3ccccc3)cc2)nnc1-c1ccco1` gave T cruzi inh inactive, aSyn UTR inh inactive, Mdm2 MdmX PPI inactive, CSC inhib inactive and SKKanGAS inh inactive.
For CCCN(CCC)CCCNC(=S)Nc1ccc2nc(N3CCCC3)cc(C)c2c1 the results were T cruzi inh 59, aSyn UTR inh inactive, Mdm2 MdmX PPI 78, CSC inhib inactive, SKKanGAS inh inactive, Mdm2 MdmX conf 45 and FLuc counter 63.
For CC(=O)Nc1cccc(Oc2ncnc3scc(-c4ccccc4)c23)c1 the results were T cruzi inh inactive, aSyn UTR inh inactive, Mdm2 MdmX PPI inactive, CSC inhib inactive and SKKanGAS inh inactive.
For COC(=O)/C=C1/S/C(=N/NC(=O)c2ccccc2OC)NC1=O the results were T cruzi inh inactive, aSyn UTR inh inactive, Mdm2 MdmX PPI inactive, CSC inhib inactive and SKKanGAS inh inactive.
Cc1cc(SCC(=O)N/N=C/c2ccc(O)c(O)c2)nc2ccccc12 was read as T cruzi inh inactive, aSyn UTR inh inactive, Mdm2 MdmX PPI inactive, CSC inhib inactive and SKKanGAS inh inactive.
`CCN(CC)c1ccc(C(=O)Nn2cnc3ccccc3c2=O)cc1` gave T cruzi inh inactive, aSyn UTR inh inactive, Mdm2 MdmX PPI inactive, CSC inhib inactive and SKKanGAS inh inactive.
`Cc1cc(Br)ccc1NC(=O)CNC(=O)Cn1ncc(Cl)c(Cl)c1=O` gave T cruzi inh inactive, aSyn UTR inh 62.7, Mdm2 MdmX PPI 97.3, CSC inhib 83.2, SKKanGAS inh inactive, Mdm2 MdmX conf 99.2 and FLuc counter 47.8.
`CC(C)(C)c1ccc(C(=O)Nc2ccc(NC(=O)c3ccco3)cc2)cc1` gave T cruzi inh inactive, aSyn UTR inh inactive, Mdm2 MdmX PPI 51, SKKanGAS inh inactive and Mdm2 MdmX conf inactive.
COc1cc(CNCCc2ccccc2)cc(Br)c1OCC(=O)Nc1ccccc1C was read as T cruzi inh inactive, aSyn UTR inh inactive, Mdm2 MdmX PPI 74, SKKanGAS inh inactive, Mdm2 MdmX conf inactive and FLuc counter 72.
`O=C(CCN1C(=O)/C(=C/c2ccccc2Cl)SC1=S)NC1CCCC1` gave T cruzi inh inactive, aSyn UTR inh inactive, Mdm2 MdmX PPI inactive, CSC inhib inactive and SKKanGAS inh inactive.
CCCCNc1ccc(C(CC(N)=O)NC(=O)Cc2ccc(Br)cc2)cc1[N+](=O)[O-] (stereo not given) was read as T cruzi inh inactive, aSyn UTR inh inactive, Mdm2 MdmX PPI 86.6, CSC inhib inactive, SKKanGAS inh inactive, Mdm2 MdmX conf 60.2 and FLuc counter 53.1.
Screening CN1CCN(NC(=O)/C=C/c2cccc(Cl)c2)CC1 returned T cruzi inh inactive, aSyn UTR inh inactive, Mdm2 MdmX PPI inactive, CSC inhib inactive and SKKanGAS inh inactive.
For Cc1cc(N2CCN(C)CC2)nc2ccc(NC(=O)c3ccc4c(c3)OCO4)cc12 the results were Mdm2 MdmX PPI 54.7, CSC inhib inactive and Mdm2 MdmX conf inactive.
`CC(C)C(=O)Nc1ccc(NC(=O)c2ccc(COc3ccccc3)cc2)cc1` gave T cruzi inh inactive, aSyn UTR inh inactive, Mdm2 MdmX PPI 72.5, CSC inhib inactive, SKKanGAS inh inactive, Mdm2 MdmX conf inactive and FLuc counter 89.8.
Screening COc1ccc(C(=O)Nc2nc3ccccc3s2)c(OC)c1 returned T cruzi inh inactive, aSyn UTR inh 79, Mdm2 MdmX PPI 100, CSC inhib inactive, SKKanGAS inh 53, Mdm2 MdmX conf 99 and FLuc counter 52.
For O=C(OCC(=O)N1CCCC1=O)c1nc(Cl)c(Cl)c(Cl)c1Cl the results were T cruzi inh inactive, aSyn UTR inh inactive, Mdm2 MdmX PPI 77, CSC inhib inactive, SKKanGAS inh inactive and Mdm2 MdmX conf inactive.
For O=c1[nH]c2ccc(NCc3ccccc3OCc3ccc(Cl)cc3)cc2[nH]1 the results were T cruzi inh inactive, aSyn UTR inh inactive, Mdm2 MdmX PPI inactive, CSC inhib inactive and SKKanGAS inh inactive.
`Oc1c(CN2CCCCC2)cc(COCc2ccccc2)c2cccnc12` gave T cruzi inh 71.8, aSyn UTR inh 91.5, Mdm2 MdmX PPI 51.7, CSC inhib inactive, SKKanGAS inh inactive, Mdm2 MdmX conf 49.0 and FLuc counter 43.8.
For NNC(=O)c1cc(-c2cccs2)nc2ccccc12 the results were T cruzi inh inactive, aSyn UTR inh inactive, Mdm2 MdmX PPI inactive, CSC inhib inactive and SKKanGAS inh inactive.
Screening COc1ccccc1N(C(=O)c1snc(C(N)=O)c1N)C(C(=O)NCc1ccccc1)c1ccc(O)cc1 (stereo not given) returned T cruzi inh inactive, aSyn UTR inh inactive, Mdm2 MdmX PPI inactive and SKKanGAS inh inactive.
Screening Cc1nn(C)c(C)c1NC(=O)CSc1nc(Cc2ccccc2)nc2c1cnn2-c1ccccc1 returned T cruzi inh inactive, aSyn UTR inh inactive, Mdm2 MdmX PPI 94.2, CSC inhib inactive, SKKanGAS inh inactive, Mdm2 MdmX conf 57.1 and FLuc counter 102.8.
Screening O=C(CN1CCN(CN2C(=O)NC3(CCCCCC3)C2=O)CC1)Nc1ccc(F)cc1 returned Mdm2 MdmX PPI inactive.
COc1ccc(C(=O)NC2CC2)cc1OC1CCN(Cc2cc(C)c(C)cc2C)CC1 was read as T cruzi inh inactive, aSyn UTR inh inactive, Mdm2 MdmX PPI inactive, CSC inhib inactive and SKKanGAS inh inactive.
CCOc1ccc(CN2CCNC(=O)C2CC(=O)NCc2csc(C(C)C)n2)cc1 (stereo not given) was read as T cruzi inh inactive, aSyn UTR inh inactive, Mdm2 MdmX PPI inactive and SKKanGAS inh inactive.
Screening O=C(CSc1nc2ccc(NC(=O)CSc3nnnn3-c3ccccc3)cc2s1)Nc1ccccc1 returned T cruzi inh inactive, aSyn UTR inh inactive, Mdm2 MdmX PPI inactive, CSC inhib inactive and SKKanGAS inh inactive.
`CCc1nn(CCCC(=O)N2CCc3ccccc3C2)c(=O)c2cc3occc3n12` gave T cruzi inh inactive, aSyn UTR inh inactive, Mdm2 MdmX PPI inactive, CSC inhib inactive and SKKanGAS inh inactive.

Screens as filed in PubChem BioAssay.
